Source: PubChem (Sanford-Burnham Center for Chemical Genomics)
SENP6 block: inhibitors of human SENP6 protease; Q9GZR1; Recombinant SENP6 catalytic domain, aminoluciferin luminescence; inhibition, % at 10 µM; hit rate 1.8% among 330,000; AID 2599;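 active = inhibition above about 50% at the single tested dose, limit read from the data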
SENP1 FRET inh: inhibitors of human SENP1 SUMO protease catalytic domain. Q9P0U3. recombinant SENP1 catalytic domain, CyPet-SUMO1-YPet FRET cleavage. inhibition, % at 10 µM. hit rate 0.21% among 360,000;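 active = inhibition at least 30% at 10 µM, raw YFP signal under a set limit, fluorescence ratio 0.5 to 1.5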
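Compound: 10 µM single point, 0.5% DMSO; Test system: hSENP1 catalytic domain, recombinant; Timing: 50 min reaction at room temperature; Technique: FRET, CFP and YFP emission; Control set: no-enzyme wells low, DMSO-plus-enzyme wells high control.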
SENP8 block-1: SENP8 (human) protease inhibition; Q96LD8; recombinant SENP8, Nedd8 substrate fluorescence; inhibition, % at 20 µM; hit rate 0.64% among 360,000; AID 602440; in the data active = inhibition mostly above about 40%, no sharp cut-off; inactive = mostly below about 27%
SENP8 block-2: SENP8 protease inhibition; Q96LD8; purified SENP8, Z-RLRGG-aminoluciferin cleavage, luminescence; inhibition, % at 10 µM; hit rate 1.2% among 330,000; AID 2540; in the data active = inhibition above about 50%
SENP7 block: blocks the human protease SENP7 | recombinant SENP7, Z-RLRGG-aminoluciferin luminescence, 40 min | inhibition, % at 5 µM | Q9BQF6 | AID 434973 | hit rate 1.5% among 330,000;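 active = inhibition above about 50% at the single test dose, limit read from the data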
Target sequence (Q9BQF6 706-1050 limits assumed): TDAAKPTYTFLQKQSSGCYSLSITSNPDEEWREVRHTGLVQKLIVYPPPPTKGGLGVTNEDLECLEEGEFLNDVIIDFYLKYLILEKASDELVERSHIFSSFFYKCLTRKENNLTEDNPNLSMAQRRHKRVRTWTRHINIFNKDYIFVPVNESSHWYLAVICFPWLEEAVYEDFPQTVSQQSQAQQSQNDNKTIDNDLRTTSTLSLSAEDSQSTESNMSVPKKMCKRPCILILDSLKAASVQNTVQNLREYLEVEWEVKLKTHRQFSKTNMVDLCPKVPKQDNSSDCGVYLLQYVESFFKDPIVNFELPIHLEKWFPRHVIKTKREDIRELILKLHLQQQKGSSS
NRP1-CendR mod: NRP-1/CendR interaction modulation; FAM-RPARPAR peptide binding to NRP-1, fluorescence polarization; O14786; hit rate 0.85% among 360,000; inhibition, % at 25 µM;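 active = inhibition or corrected inhibition above about 18%, plus a signal ratio from 0.5 to 1.5, limit read from the data, passing the limit was not always enough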
SENP8 conf: human SENP8 inhibition, confirmed. shares compounds with SENP7 block. Recombinant SENP8, Z-RLRGG-aminoluciferin luminescence, 60 min. inhibition, % at 12.5 µM. hit rate 40% among 6,200. AID 488912;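 active = mean inhibition across replicates above about 50%, limit read from the data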
SENP6 conf: human SENP6 inhibition, confirmed. shares compounds with SENP7 block. recombinant SENP6, Z-RLRGG-aminoluciferin luminescence. inhibition, % at 12.5 µM. hit rate 58% among 6,200. AID 488915
SENP7 confirm: confirmation of human SENP7 protease inhibitors. shares compounds with SENP7 block. recombinant SENP7, Z-RLRGG-aminoluciferin luminescence, 40 min. inhibition, % at 12.5 µM. hit rate 69% among 6,200. AID 488917
Casp3 select: selectivity test for SENP inhibitors: human caspase-3 inhibition | shares compounds with SENP7 block | purified caspase-3, Z-DEVD-aminoluciferin luminescence, 60 min | inhibition, % at 12.5 µM | hit rate 60% among 6,200 | AID 488918;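 active = mean inhibition above about 50%, limit read from the data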
Target sequence (P42574 28-227 limits assumed): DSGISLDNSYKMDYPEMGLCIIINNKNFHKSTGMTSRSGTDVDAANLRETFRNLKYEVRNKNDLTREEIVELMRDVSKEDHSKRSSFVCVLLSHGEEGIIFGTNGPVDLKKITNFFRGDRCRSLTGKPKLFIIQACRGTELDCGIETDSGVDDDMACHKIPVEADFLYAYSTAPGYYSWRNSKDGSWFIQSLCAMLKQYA
Luc interf: interferes with luciferase luminescence in SENP counter-screen. hit rate 39% among 6,200. inhibition, % at 12.5 µM. Pre-incubated SENP8/Z-RLRGG-aminoluciferin, luciferase luminescence interference. shares compounds with SENP7 block;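 active = mean inhibition above about 50% when retested at one dose, limit read from the data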
Each line names hits and unclear results; the compound was inactive in the other large screens (follow-up assays come after a bar, where shown). Shown are actives, neighbours in structure and some others; about 3.3% of the full set was active somewhere.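 The calls were made as follows, unless noted: active = mean inhibition above about 50% in the one-dose retest (limit read from the data); inactive = the rest.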

O=C(Nc1ccc2c(c1)OCCO2)c1ccco1	SENP7 block 54 | SENP8 conf inactive | SENP6 conf inactive | SENP7 confirm 75 | Casp3 select 80 | Luc interf 53
CCOC(=O)c1cnc(SCC(=O)c2ccccc2)nc1N	SENP6 block 81, SENP8 block-2 56, SENP7 block 78 | SENP8 conf inactive | SENP6 conf inactive | SENP7 confirm inactive | Casp3 select inactive | Luc interf inactive
COC(=O)C[C@H]1C=C[C@H](NC(=O)Nc2ccccc2OC)[C@@H](CO)O1	none (no result: SENP6 block, SENP8 block-2, SENP7 block)
Cc1ccccc1NC(=O)c1ccc2c(c1)CCN2S(C)(=O)=O	none
O=C(Nc1sc(-c2ccccc2)cc1C(=O)O)c1ccccc1	SENP6 block 83.8, SENP8 block-2 65.7 | SENP8 conf inactive | SENP6 conf 74.3 | SENP7 confirm 74.3 | Casp3 select inactive | Luc interf 59.5
O=C1/C(=C/c2cccnc2)CC/C1=C\c1cccnc1	none
Cc1nc2[nH]c(=S)[nH]c2c(=O)[nH]1	none (no result: SENP6 block, SENP8 block-2, SENP7 block)
O=C(/C=C/c1ccccc1[N+](=O)[O-])NCCN1C(=O)S/C(=C\c2ccc(F)cc2)C1=O	SENP7 block 81 | SENP8 conf inactive | SENP6 conf inactive | SENP7 confirm inactive | Casp3 select inactive | Luc interf inactive
CCOc1c(Cl)cc(C(=O)Nc2ccccc2C(=O)O)cc1Cl	SENP6 block 60.0 | SENP8 conf 58.8 | SENP6 conf 57.3 | SENP7 confirm 71.8 | Casp3 select inactive | Luc interf 67.7
COc1ccc(-c2cc(-c3ccccc3)n[nH]2)c(O)c1	SENP6 block 68, SENP8 block-2 66, SENP7 block 65 | SENP8 conf 74 | SENP6 conf 72 | SENP7 confirm 90 | Casp3 select inactive | Luc interf 72
COc1cccc(-n2cc(-c3ccc(F)cc3)[nH]c2=S)c1	SENP6 block 67, SENP7 block 77 | SENP8 conf inactive | SENP6 conf inactive | SENP7 confirm inactive | Casp3 select inactive | Luc interf inactive
O=C(O)c1cccc(NC2=C(N3CCOCC3)C(=O)c3ccccc3C2=O)c1	SENP6 block 75, SENP8 block-1 59, SENP8 block-2 57 | SENP8 conf 69 | SENP6 conf 81 | SENP7 confirm 60 | Casp3 select 64 | Luc interf inactive
Cc1cn([C@H]2C[C@H](O)[C@@H](/C=C/C(=O)N3CCN(Cc4ccc(F)cc4)CC3)O2)c(=O)[nH]c1=O	none (no result: SENP6 block, SENP8 block-2, SENP7 block)
COc1ccc(C(=O)Nc2sc3c(c2C#N)CCN(C(C)=O)C3)cc1	SENP6 block 79 | SENP8 conf inactive | SENP6 conf inactive | SENP7 confirm inactive | Casp3 select inactive | Luc interf inactive
CCN(CC)CCNC(=O)c1cc2cc3ccc(OC)cc3nc2o1	none
COc1cccc(NC(=O)Nc2cccc(C(=O)O)c2)c1	SENP8 block-2 89.8, SENP7 block 93.1 | SENP8 conf 95.1 | SENP6 conf 94.9 | SENP7 confirm 100.8 | Casp3 select 90.2 | Luc interf 94.0
Cc1[nH]c2ccccc2c1/C=C/c1nc2ccccc2c(=O)[nH]1	none
CCOc1ccc2nc(N3CCCCCC3)sc2c1	SENP6 block 55, SENP7 block 62 | SENP8 conf 51 | SENP6 conf 55 | SENP7 confirm 84 | Casp3 select 50 | Luc interf 57
CCN(Cc1cnn(C)c1)C(=O)c1cc(COc2ccc(F)cc2F)on1	none
COc1cccc(NC(=O)c2ccc3nsnc3c2)c1	SENP6 block 63.2, SENP7 block 60.1 | SENP8 conf 58.3 | SENP6 conf 55.9 | SENP7 confirm 85.4 | Casp3 select 80.4 | Luc interf 71.3
O=C(Oc1ccc2ccccc2c1Br)N1CCCCCC1	SENP6 block 90, SENP8 block-2 78, SENP7 block 82 | SENP8 conf 87 | SENP6 conf 91 | SENP7 confirm 96 | Casp3 select 72 | Luc interf inactive
CS(=O)(=O)O/N=C1\CCCCC1c1ccc([N+](=O)[O-])cc1[N+](=O)[O-] (configuration not stated)	none
COC(=O)c1c[nH]n2c(=O)c(Cl)c(C)nc12	SENP6 block 64, SENP7 block 54 | SENP8 conf 66 | SENP6 conf 57 | SENP7 confirm 86 | Casp3 select 88 | Luc interf 66
Cc1ccccc1NC(=O)Nc1ccccc1C(N)=O	none
O=C(Nc1cccc(C(=O)N2CCOCC2)c1)C1CCCCC1	none (no result: SENP6 block, SENP8 block-2, SENP7 block)
Cc1cccc(C)c1NC(=O)C(c1cccc2ccccc12)n1c(=O)c(-c2cc3ccccc3[nH]2)nc2ccccc21 (configuration not stated)	none (no result: SENP6 block, SENP8 block-2, SENP7 block)
COc1cccc(-c2cc(C(F)(F)F)c(C#N)c(=O)[nH]2)c1	SENP6 block 85, SENP8 block-2 85 | SENP8 conf inactive | SENP6 conf 70 | SENP7 confirm 85 | Casp3 select 70 | Luc interf 77
COc1cccc(C(=O)Oc2ccc(/C=N/Nc3ccc(C(=O)O)cc3)cc2OC)c1	SENP6 block 51.7 | SENP8 conf 56.8 | SENP6 conf inactive | SENP7 confirm 65.7 | Casp3 select inactive | Luc interf inactive
O=S(=O)(NCc1ccncc1)c1ccc(F)c(F)c1	none (no result: SENP6 block, SENP8 block-2, SENP7 block)
O=C(/C=C/c1cccs1)Nc1ccncc1	none
COc1ccc(-c2cc(C(=O)N3CCc4ccccc4C3)no2)cc1	none
O=C(Nc1ccccc1C(=O)O)c1ccccc1	none
Cn1nc(C(=O)Nc2ccc3c(c2)OCCO3)cc1C(=O)O	SENP6 block 56, SENP7 block 66 | SENP8 conf 56 | SENP6 conf 54 | SENP7 confirm 86 | Casp3 select 85 | Luc interf 64
CCCNC(=O)N(C)C[C@@H]1Oc2ncc(-c3ccncc3)cc2C(=O)N([C@H](C)CO)C[C@@H]1C	none (no result: SENP6 block, SENP8 block-2, SENP7 block)
